SENP8 block-1: SENP8 (human) protease inhibition; recombinant SENP8, Nedd8 substrate fluorescence; inhibition, % at 20 µM; actives 0.64% (n = 360,000); in the data active = inhibition mostly above about 40%, no sharp cut-off; inactive = mostly below about 27%
SENP8 block-2: blocks the human protease SENP8; actives 1.2% (n = 330,000); purified SENP8, Z-RLRGG-aminoluciferin cleavage, luminescence; AID 2540; inhibition, % at 10 µM; in the data active = inhibition above about 50%
SENP7 inh: inhibitors of human SENP7 protease | Q9BQF6 | recombinant SENP7, Z-RLRGG-aminoluciferin luminescence, 40 min | inhibition, % at 5 µM | actives 1.5% (n = 330,000) | AID 434973;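 active = inhibition above about 50% at the single test dose, limit read from the data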
Target sequence (Q9BQF6 706-1050 limits assumed): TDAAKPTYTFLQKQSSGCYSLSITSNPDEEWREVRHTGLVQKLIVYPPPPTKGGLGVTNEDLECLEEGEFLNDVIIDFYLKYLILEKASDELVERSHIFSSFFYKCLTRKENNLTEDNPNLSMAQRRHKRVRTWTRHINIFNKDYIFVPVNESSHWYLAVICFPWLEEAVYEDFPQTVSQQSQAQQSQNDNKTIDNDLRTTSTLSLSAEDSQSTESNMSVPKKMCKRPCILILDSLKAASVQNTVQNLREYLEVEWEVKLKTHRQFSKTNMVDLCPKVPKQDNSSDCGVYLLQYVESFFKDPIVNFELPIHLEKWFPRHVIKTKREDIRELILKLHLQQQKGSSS
SENP6 inh: blocks the human protease SENP6; actives 1.8% (n = 330,000); Recombinant SENP6 catalytic domain, aminoluciferin luminescence; inhibition, % at 10 µM; Q9GZR1;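 active = inhibition above about 50% at the single tested dose, limit read from the data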
SENP1 FRET inh: SENP1 (human) catalytic domain inhibition; actives 0.21% (n = 360,000); inhibition, % at 10 µM; recombinant SENP1 catalytic domain, CyPet-SUMO1-YPet FRET cleavage;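 active = inhibition at least 30% at 10 µM, raw YFP signal under a set limit, fluorescence ratio 0.5 to 1.5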
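Compound: 10 µM single point, 0.5% DMSO; Test system: hSENP1 catalytic domain, recombinant; Timing: 50 min reaction at room temperature; Technique: FRET, CFP and YFP emission; Control set: no-enzyme wells low, DMSO-plus-enzyme wells high control.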
Platelet DG rel: platelet dense granule release activity. human platelet-rich plasma, SFLLRN dense granule ATP release, luminescence. inhibition, %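 (compounds screened at 7.5 µM in platelet-rich plasma)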. actives 0.22% (n = 300,000). AID 1663;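 active = mean replicate score, as percent of positive control, at or above 50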
SENP8 confirm: confirmation of human SENP8 protease inhibitors. shares compounds with SENP7 inh. Recombinant SENP8, Z-RLRGG-aminoluciferin luminescence, 60 min. inhibition, % at 12.5 µM. actives 40% (n = 6,200). AID 488912;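 active = mean inhibition across replicates above about 50%, limit read from the data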
SENP6 confirm: human SENP6 inhibition, confirmed. shares compounds with SENP7 inh. recombinant SENP6, Z-RLRGG-aminoluciferin luminescence. inhibition, % at 12.5 µM. actives 58% (n = 6,200). AID 488915
SENP7 confirm: human SENP7 inhibition, confirmed | actives 69% (n = 6,200) | recombinant SENP7, Z-RLRGG-aminoluciferin luminescence, 40 min | inhibition, % at 12.5 µM | AID 488917 | shares compounds with SENP7 inh
Casp3 SENP sel: inhibits human caspase-3 in SENP selectivity test | actives 60% (n = 6,200) | shares compounds with SENP7 inh | purified caspase-3, Z-DEVD-aminoluciferin luminescence, 60 min | inhibition, % at 12.5 µM;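 active = mean inhibition above about 50%, limit read from the data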
Luc interf: luminescence interference (SENP counter-screen). shares compounds with SENP7 inh. Pre-incubated SENP8/Z-RLRGG-aminoluciferin, luciferase luminescence interference. inhibition, % at 12.5 µM. actives 39% (n = 6,200). AID 488919;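 active = mean inhibition above about 50% when retested at one dose, limit read from the data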
Large screens that a line does not name were inactive (follow-up assays come after a bar, where shown). A selection: hits, their analogues and other compounds. The true share with any hit is near 2.6%.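 Rule for the calls, unless noted: active = mean inhibition above about 50% in the one-dose retest (limit read from the data); inactive = the rest.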

CC1(CCc2ccccc2)NC(=O)N(CC(=O)Nc2c(F)cccc2F)C1=O (centres undefined)	none (no result: Platelet DG rel)
COc1ccccc1C(=O)COC(=O)c1ccccc1O	none
CCC1(C)N=C(c2ccc3c(c2)OCO3)CC(c2ccccc2O)N1 (centres undefined)	SENP8 block-2 78, SENP6 inh 91 | SENP8 confirm 82 | SENP6 confirm inactive | SENP7 confirm inactive | Casp3 SENP sel inactive | Luc interf 63
COCn1c(-c2ccc(OC)cc2)nc2ccccc21	SENP7 inh 53, SENP6 inh 59 | SENP8 confirm 55 | SENP6 confirm 53 | SENP7 confirm 86 | Casp3 SENP sel 81 | Luc interf 63
Fc1ccc2c(c1)C(c1ccncc1)=NNC(c1ccccc1)=N2	none
COc1cccc(C(=O)Nc2ccc(C(=O)c3ccccc3)cc2)c1	none
Cc1cc(C)c(NC(=O)CCN2C(=O)c3ccccc3S2(=O)=O)c(C)c1	none
Clc1cc2nc(-c3cccnc3Cl)[nH]c2cc1Cl	SENP7 inh 72.7, SENP6 inh 76.7 | SENP8 confirm inactive | SENP6 confirm inactive | SENP7 confirm 90.3 | Casp3 SENP sel 58.7 | Luc interf inactive
C=C(C)Cn1c(N2CCC(Cc3ccccc3)CC2)nc2c1c(=O)[nH]c(=O)n2C	SENP8 block-2 81.0, SENP6 inh 97.6 | SENP8 confirm inactive | SENP6 confirm inactive | SENP7 confirm inactive | Casp3 SENP sel inactive | Luc interf inactive
Cc1ccccc1-c1cc(-c2ccccc2O)on1	SENP8 block-2 81.4, SENP7 inh 96.6, SENP6 inh 91.0 | SENP8 confirm 94.9 | SENP6 confirm 96.1 | SENP7 confirm 99.8 | Casp3 SENP sel 83.7 | Luc interf 92.9
Cc1ccsc1/C=N/Nc1ccc(C(=O)O)cc1	SENP8 block-2 96.2, SENP7 inh 99.1, SENP6 inh 96.7 | SENP8 confirm 99.1 | SENP6 confirm 100.3 | SENP7 confirm 102.7 | Casp3 SENP sel 97.7 | Luc interf 98.3
Cc1ccsc1/C=N/NC(=O)c1ccccn1	SENP6 inh 61.1 | SENP8 confirm inactive | SENP6 confirm inactive | SENP7 confirm 78.3 | Casp3 SENP sel 84.0 | Luc interf 60.4
FC(F)(F)c1nc2nc(Cl)c(Cl)nc2n1CCCN1CCOCC1	none (no result: SENP8 block-2, SENP7 inh, SENP6 inh, Platelet DG rel)
CSc1ccc(/C=N/NC(=O)c2cc(O)cc(O)c2)cc1	SENP6 inh 58.2 | SENP8 confirm 59.1 | SENP6 confirm 57.9 | SENP7 confirm 84.4 | Casp3 SENP sel 65.2 | Luc interf 64.9
O=C(Nc1ccc2ccccc2c1)c1ccc(Cl)cc1	SENP7 inh 51 | SENP8 confirm inactive | SENP6 confirm inactive | SENP7 confirm inactive | Casp3 SENP sel 67 | Luc interf inactive
O=C(C1CC1)N1CCC(c2nc(-c3ccc(S(=O)(=O)N4CCCC4)cc3)no2)CC1	SENP7 inh 84 | SENP8 confirm inactive | SENP6 confirm inactive | SENP7 confirm inactive | Casp3 SENP sel inactive | Luc interf inactive
CC(C)C(=O)Nc1cccc(-c2nc3ccccc3o2)c1	none

Source: PubChem (several laboratories)
